Bioassay records: PubChem BioAssay, several laboratories
HCT116 bCat-KO = beta-catenin-lacking colon tumor cell growth suppression; HCT116 beta-catenin knockout viability, CellTiter-Glo, 60 h; stronger effect = lower value; viability, % at 10 µM; 140,000 compounds, 1.5% hits; AID 818;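 active = viability at or under a set limit, the compound median less 4 SD, cut at about 6% in these data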;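 also: 0% = Hyamine 1622 control at 20 µM and 100% = untreated cell control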
L major viab = reduces viability of Leishmania major promastigotes | AID 1063 | inhibition, % at 10 µM | 200,000 compounds, 9% hits | resazurin fluorescence viability; in the data active = inhibition above about 50%;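 also: promastigotes grown with compound for 44 hours at 28 °C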
PMI act = activators of human phosphomannose isomerase. P34949. purified human PMI, coupled resazurin fluorescence, 20 min; stronger effect = higher value; 1 = vehicle control, 0 substrate-free wells. activation factor at 20 µM. 190,000 compounds, 0.005% hits. AID 1214;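 active = activation factor of 2 or more at 20 µM, relative to plate controls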
Target sequence (P34949 whole entry, looked up): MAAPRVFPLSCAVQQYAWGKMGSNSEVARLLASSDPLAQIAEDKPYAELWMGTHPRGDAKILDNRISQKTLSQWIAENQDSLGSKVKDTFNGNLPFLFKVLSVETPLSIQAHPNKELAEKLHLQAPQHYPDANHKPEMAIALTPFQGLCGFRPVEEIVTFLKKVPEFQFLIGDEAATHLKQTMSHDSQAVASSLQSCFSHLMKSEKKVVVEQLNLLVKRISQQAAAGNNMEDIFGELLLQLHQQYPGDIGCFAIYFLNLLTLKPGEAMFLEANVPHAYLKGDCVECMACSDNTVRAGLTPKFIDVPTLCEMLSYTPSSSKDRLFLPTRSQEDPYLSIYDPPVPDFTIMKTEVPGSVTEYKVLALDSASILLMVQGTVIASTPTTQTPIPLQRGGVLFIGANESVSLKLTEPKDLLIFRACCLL
PMI act satM6P = activators of human phosphomannose isomerase at near-saturating mannose 6-phosphate; coupled PMI enzyme assay, resazurin fluorescence, 20 min; stronger effect = higher value; 1 = untreated enzyme, 0 = substrate-free blank; 190,000 compounds, 0.34% hits; P34949; activation factor at 20 µM;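 active = activation factor of 2 or more at 20 µM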
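Technique: Diaphorase-driven resazurin-to-resorufin fluorescence, excitation 544, emission 590 nm | Assay system: Human PMI in coupled enzyme assay | Times: Enzyme reaction with compound 20 min at room temperature | Medium: HEPES-buffered pH 7.4 with magnesium and detergent | Reagent: Mannose-6-phosphate 1.0 mM (near-saturating) plus 0.22 mM NADP+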
PTEN del growth = growth suppressors of cells with PTEN tumor suppressor deletion. 140,000 compounds, 1.2% hits. viability, % at 10 µM. HCT116 PTEN-null viability, CellTiter-Glo, 60 h; stronger effect = lower value;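 active = viability at or below a set limit, 4 SD under the median of all tested compounds, cut at about 3.7% in these data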;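 also: PTEN knockout HCT116 line with beta catenin targeted HCT116 as companion control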
* hit, by the source's call; . = no result given. In the library only some 9.6% were active in any assay of this set; here they are far more common.

SMILES	HCT116 bCat-KO	L major viab	PMI act	PMI act satM6P	PTEN del growth
O=C(NC(Cc1ccccc1)C(=O)O)c1ccc(S(=O)(=O)N2CCCC2)cc1 (stereo not given)	106	72*	1	1	91
COc1cccc(CNc2ccc([N+](=O)[O-])cc2Cl)c1O	.	9	0.9	0.8	.
O=C(CCN1CCc2ccccc2C1)c1ccc2c(c1)OCCO2	64	100*	0.5	0.6	80
Cc1[nH]n2c(=O)cc(C(C)(C)C)nc2c1-c1ccccc1	13	99*	0.9	0.9	17
CC(C)NC(=O)CN(c1cccc([N+](=O)[O-])c1)S(=O)(=O)c1ccccc1	.	-3	1.1	1	.
CCSc1nnc(NC(=O)C2CC2c2ccccc2)s1 (stereo not given)	77	82*	0.8	1.1	58
O=C(O)C1C2C=CC(C2)C1C(=O)NCc1ccc(Cl)c(Cl)c1 (stereo not given)	91	53*	0.9	1	95
O=C(N/N=C/c1oc(O)c2ccccc12)c1ccccc1	.	-3	1.8	2.4*	.
Cc1cc(C)n(C(=O)c2ccc([N+](=O)[O-])cc2[N+](=O)[O-])n1	89	99*	1	0.9	92
Cc1cc(C(=O)Nc2ccccc2)oc1C	89	56*	1.1	1.1	90
COc1cccc(-n2cc(CNCc3cn(C)nc3-c3ccccc3F)cn2)c1	.	1	0.9	0.9	.
COc1ccccc1N(C)S(=O)(=O)c1ccc(C(=O)OCC(=O)N2CCCCCC2)cc1	.	100*	0.9	0.9	.
Cc1cccc(Nc2ncnc3ccc(Br)cc23)c1	.	56*	1	1	.
CCOc1ccc(C(O)C(CN2CCOCC2)c2ccccc2)cc1 (stereo not given)	79	84*	1	1.1	94
COc1ccc(C2=C(Nc3ccc(C)cc3)c3ccccc3C2=O)cc1	94	64*	1	1	87
Cc1ccc(-c2cc(C(=O)N/N=C/C=C/c3ccccc3)n[nH]2)s1	42	24	0.9	1	51
O=C1C2C3C=CC(C4CC34)C2C(=O)N1c1ccc2c(c1)OCO2 (stereo not given)	.	1	1	0.9	.
CC(=O)c1ccc(-n2cc(-c3ccc(C(C)(C)C)cc3)[n+]3c2SCCC3)cc1	.	100*	1.2	1.1	.
CCN(CC)C(c1ccc(F)cc1)c1nnnn1C1CCCCC1 (stereo not given)	79	14	1	1.1	76
CCOC(=O)C1(CC2CC2)CCN(Cc2cn(C)c3ccccc23)CC1	.	40	1	1	.
CCc1cc(OCCN(C)C)ccc1Cl	.	5	1	1	.
O=C1c2cccnc2C(Nc2ccccc2Br)N1Cc1ccco1 (stereo not given)	.	10	1.1	1.1	.
Cc1ccc(C(=O)N/C(=C\c2ccc(-c3ccc(Cl)cc3)o2)C(=O)NCCCN(C)C)cc1	.	101*	1	1	.
CC(=O)C1=C(c2ccccc2)NC(=O)NC1c1ccccc1OCC#N (stereo not given)	96	-3	0.9	0.9	99
COC(=O)c1cc(S(=O)(=O)N2CCOCC2)ccc1Sc1ccccc1N	87	-1	0.8	1	81
SMILES	HCT116 bCat-KO	L major viab	PMI act	PMI act satM6P	PTEN del growth
COc1ccc(NS(=O)(=O)c2cccc(NC(=O)CCC(=O)c3ccc(Cl)cc3)c2)cc1	73	80*	0.8	0.8	65
O=C(COC(=O)Cc1cccc(C(F)(F)F)c1)Nc1ccc2c(c1)OCCO2	98	65*	1.1	1	103
COCCNC(=O)c1cnn2c(C(F)(F)F)cc(-c3ccc(C)cc3)nc12	.	-1	1	1	.
CCOc1ccc(NC(=NCc2ccc3c(c2)OCO3)SC2CC(=O)N(c3ccc(OCC)cc3)C2=O)cc1 (stereo not given)	2.2*	4	1	1	8
CC(C)Nc1nc(NC(C)C)nc(SCCOC(=O)Nc2ccc(Cl)cc2Cl)n1	85	3	0.8	0.8	91
COc1ccc(OC)c(-n2c(SC)nnc2-c2c[nH]c3ccccc23)c1	80	65*	1	1	85
CC1CN(S(=O)(=O)c2ccc(C(=O)Nc3ccc(S(=O)(=O)Nc4nccs4)cc3)cc2)CC(C)O1 (stereo not given)	90	34	0.9	0.9	95
c1ccc(NCc2cccnc2)cc1	99	13	0.9	0.9	101
COc1ccc(S(=O)(=O)NCC2CCCN(Cc3ccccc3C)C2)cc1 (stereo not given)	.	99*	0.9	0.9	.
CCCCCCOc1ccc(/C(N)=N/O)cc1	96	87*	0.9	1	83
Clc1cccc(Cl)c1-c1nnc2cccc(Cl)n12	91	-2	1.1	1.1	99
CCOC(=O)N1CCC(NC(=O)CCc2c(C)nc3ncnn3c2C)CC1	101	1	1	1	98
CC(=O)c1cccc(N=c2scc(-c3ccc(S(=O)(=O)N4CCOCC4)cc3)n2CCO)c1	15	95*	1.1	1.1	15
COc1ccc(Cn2nnnc2C(c2ccc(F)cc2)N2CCN(C3CCCC3)CC2)cc1 (stereo not given)	68	17	0.9	0.9	79
CC(C)(C)OC(=O)N[C@@H](Cc1ccccc1)c1nnc(S(=O)(=O)Cc2ccccc2)o1	47	-5	1.3	1.3	69
O=C(NCc1ccccc1Cl)C1CCN(S(=O)(=O)N2CCC3(CC2)OCCO3)CC1	90	-2	1	0.9	95
CNC(=S)N1N=C(c2ccc(C)cc2)CC1c1ccc(OC)cc1 (stereo not given)	82	97*	0.9	1	77
NC(=O)C1CCN(C(=O)c2cc(S(=O)(=O)N3CCOCC3)c(Cl)cc2Cl)CC1	95	2	0.9	1	84
COc1cnc(-c2ccccn2)nc1Sc1ccc(C)cc1	.	100*	1.1	1.1	.
Cc1ccc(S(=O)(=O)[N-]c2nc3ccccc3nc2-n2cc[n+](CCC(C)C)c2)cc1	87	99*	1.1	1.1	93
Cc1c(/C(O)=C2/C(=O)C(=O)N(Cc3cccnc3)C2c2ccccn2)cnn1-c1ccccc1 (stereo not given)	.	-11	1	0.9	.
CC(C)(C)C(=O)/C=c1\s/c(=C\c2ccc(-c3ccc([N+](=O)[O-])cc3)o2)c(=O)n1CC(=O)NC(N)=O	.	20	1.4	1.3	.
COc1ccccc1N1CCN(C(=O)c2cnn3cccnc23)CC1	71	1	0.9	1	69
O=C1c2cc(N3CCCC3)c([N+](=O)[O-])cc2C(=O)N1c1ccccc1	85	60*	1	1	90
O=[N+]([O-])c1cc(S(=O)(=O)N2CCCCC2)ccc1NCCN1CCOCC1	.	8	0.9	0.9	.
SMILES	HCT116 bCat-KO	L major viab	PMI act	PMI act satM6P	PTEN del growth
CCO[C@@H]1OC(C(=O)N2CCOCC2)=C[C@H](c2ccc(C(F)(F)F)cc2)[C@H]1CCCO	.	-5	0.9	0.9	.
Cc1cc(C)cc(NC(=O)OCCN2CCN(Cc3ccccc3)CCC2=O)c1	90	-4	1.1	1.1	97
COc1ccc(/C=N/NC(=O)C2c3ccccc3Oc3ccccc32)c(OC)c1	95	-2	0.9	1	95
CCOC(=O)N1CCC(N2CCN(S(=O)(=O)c3ccc(C)cc3)CC2)CC1	91	85*	1	1.1	100
COc1cccc2c3c(c(C)nc12)CCN3c1ccccc1	.	78*	1	0.9	.
CC(C(=O)NC(=O)NCc1ccccc1)N1C(=O)c2ccccc2C1=O (stereo not given)	0.9*	1	0.9	0.8	0.9*
